# Data: ChEMBL document CHEMBL2176879, “Identification of HIV-1 inhibitors targeting the nucleocapsid protein” (J Med Chem, 2012)
# Activity calls are given as the source filed them.
# Key:
# [1] = test system: SUP-T1; experiment: Cytotoxicity against human SupT1 cells at 10 uM after 7 days by Trypan Blue dye exclusion analysis; assay type: cell-based; details: sup-t1, 168 h
# [2] = test system: Human immunodeficiency virus 1; experiment: Antiviral activity against HIV1 NL4-3 infected in human HeLa cells assessed as drecrease of p24 antigen level after 2 days by CFAR; assay type: functional, organism-based; details: Human immunodeficiency virus 1, NL4-3, HeLa, 48 h
# In short: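 2×10^5 HeLa cells in Opti-MEM given increasing compound concentrations (1 % DMSO controls); after 2 days transiently transfected with 1 μg pNL4-3 plasmid by lipofection. Virus production quantified as p24, expressed relative to DMSO controls; three independent transfections, mean ± s.d.; EC50 derived.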
# [3] = test system: Human immunodeficiency virus 1; experiment: Displacement of FAM-labeled SL-2 from HIV1 NL4-3 N-terminal GST-tagged nucleocapsid protein-FAM-labeled SL-2 complex expressed in Escherichia coli BL21DE3 by EMSA analysis
# In short: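 Pre-formed complex of GST-p2-NC with fluorescein-labeled SL-2 DNA (15 μM protein, 0.5 μM DNA in PBS, 10 nM ZnCl2) incubated with compound, resolved by native PAGE; free/bound probe quantified by fluorescence gel scanning.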
# [4] = test system: SUP-T1; experiment: Cytotoxicity against human SupT1 cells at 0.1 uM after 7 days by Trypan Blue dye exclusion analysis; assay type: cell-based; details: sup-t1, 168 h
# In short: (§1)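 SupT1 T cells in RPMI1640 with 10 % FBS, 2 mM L-glutamine, 0.1 mM NEAA, 1 mM sodium pyruvate, penicillin/streptomycin, at 37 °C and 5 % CO2. Compounds were dissolved in DMSO and incubated with the cells for several days. Viability was read as dead vs. viable cells by Trypan Blue dye exclusion, counted under a microscope.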
# [5] = Inhibition of HIV1 NL4-3 N-terminal GST-tagged nucleocapsid protein interaction to FAM-labeled SL-2 DNA expressed in Escherichia coli BL21DE3 by fluorescence polarisation assay; parameters: species or system Human immunodeficiency virus 1
# [6] = test system: Human immunodeficiency virus 1; experiment: Binding affinity to HIV1 Gag protein assessed as change in melting temperature using SYPRO orange by differential scanning fluorimetry analysis
# In short: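 5 μM GST-Gag incubated with 5X SYPRO Orange and 5 μM compound in 5 mM HEPES pH 7.5, 150 mM NaCl; heated 35–94 °C at 1 °C/min. Tm from Boltzmann sigmoid fit; ΔTm of 2 °C taken as hit threshold.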
# [7] = test system: SUP-T1; experiment: Cytotoxicity against human SupT1 cells at 0.1 to 1 uM after 7 days by Trypan Blue dye exclusion analysis; assay type: cell-based; details: sup-t1, 168 h
# [8] = test system: Human immunodeficiency virus 1; experiment: Binding affinity to HIV1 NL4-3 N-terminal GST-tagged nucleocapsid protein expressed in Escherichia coli BL21DE3 by resonant waveguide grating-based SRU BIND assay
# In short: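 GST-p2-NC (NL4-3, E. coli BL21DE3(pLysS), GSH-purified) immobilized at 5 μM on aldehyde-activated optical biosensor; compounds added at 25 μM in PBS, 1 % DMSO; peak wavelength shift followed over time at room temperature; stoichiometry from expected PWV using ligand/receptor MW ratio and target activity.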
# [9] = test system: Human immunodeficiency virus 1; experiment: Antiviral activity against HIV1 LAI infected in human CD4+ T cells assessed as reduction of p24 positive T cells at 200 nM treated 3 days before infection measured after 9 days by flow cytometry analysis; assay type: functional; details: Human immunodeficiency virus 1, LAI, T-cell
# [10] = test system: SUP-T1; experiment: Cytotoxicity against human SupT1 cells at 30 uM after 6 days by Trypan Blue dye exclusion analysis; assay type: cell-based; details: sup-t1, 144 h; in short: as §1
# [11] = test system: SUP-T1; experiment: Cytotoxicity against human SupT1 cells at 1 uM by Trypan Blue dye exclusion analysis; assay type: cell-based; details: sup-t1, 1 µM; in short: as §1
smiles,measurement,setting,value
CCOc1ccc(/C=C(\C)[N+](=O)[O-])cc1OC,Activity,[1],> 90%
same,EC50,[2],320 nM
same,Activity,[3],Active
same,Activity,[4],0%
same,Ki,[5],14 nM
same,ΔTm,[6],2.2 °C
same,Activity,[7],< 3%
same,Activity,[8],Active
same,inhibition at 0.2 µM,[9],50%
COc1cccc(/C=C2\SC(=S)C(N)C2=O)c1OC (configuration not stated),EC50,[2],3500 nM
same,Activity,[10],> 70%
same,Activity,[3],Active
same,Activity,[4],0%
same,Ki,[5],18 nM
same,ΔTm,[6],4.8 °C
same,Activity,[7],< 3%
same,Activity,[8],Active
same,inhibition at 0.2 µM,[9],43%
C/C(=C\c1ccc2c(c1)OCO2)[N+](=O)[O-],Activity,[11],> 70%
same,Activity,[1],> 90%
same,Activity,[3],Active
same,Activity,[4],0%
same,Ki,[5],22 nM
same,ΔTm,[6],3.4 °C
same,Activity,[8],Active
same,inhibition at 0.2 µM,[9],18%
O=C1NC(=S)S/C1=C\c1cc([N+](=O)[O-])ccc1Sc1ccc(C(F)(F)F)cn1,Activity,[11],> 70%
same,Activity,[1],> 90%
same,Activity,[3],Active
same,Activity,[4],0%
same,Ki,[5],73 nM
same,ΔTm,[6],2.4 °C
same,Activity,[8],Active
same,inhibition at 0.2 µM,[9],0%
O=C1ON=C(c2ccccc2)/C1=C/c1ccc2c(c1)OCO2,Activity,[11],> 70%
same,Activity,[1],> 90%
same,Activity,[3],Active
same,Activity,[4],0%
same,Ki,[5],20 nM
same,ΔTm,[6],6.3 °C
same,Activity,[8],Active
same,inhibition at 0.2 µM,[9],33%
